Experimental data taken from article PMC9624268 (Translational Vision Science & Technology, 2022).
Read-outs that look alike come from different tables or passages of the source.

Legend:
[1] = pigmented rats, single oral dose 10 mg/kg; cited from earlier work
[2] = tested on: choroidal neovascularization; settings: mice, cited from earlier work
[3] = GLP toxicology study, ophthalmic findings and ERG in dogs; type: in vivo, dog
[4] = type: in vivo, rabbit
rodent factor D = settings: stated in discussion, no reference given; cited from earlier work
[5] = GLP toxicology study, ophthalmic findings in rats; type: in vivo, rat; settings: oral administration, 1 month, 3 months, 6 months
[6] = type: in vivo, rabbit; remark: listed apart in the source
[7] = type: in vivo, rat; settings: albino rats, single oral dose 20 mg/kg, whole-body autoradiography
Summary of the method: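 Male albino Wistar Han rats (n = 3) got a single oral dose of 20 mg/kg [14C]-labelled test compound. It was suspended on the day of dosing in PEG 400:saline:DMSO 60:36.3:3.7 (v:v:v). Carcasses were frozen in hexane/dry ice, stored at or below −20°C, and cut into ~40 μm sagittal sections. Imaging was at 50 μm resolution. Radioactivity was quantified by image densitometry as μg equivalents/g.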

[8] = type: in vivo, rat; settings: single oral dose 20 mg/kg
Summary of the method: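 Male pigmented Long–Evans rats (n = 10) got a single oral dose of 20 mg/kg [14C]-labelled test compound in PEG 400:saline:DMSO 60:36.3:3.7 (v:v:v), prepared on the day of dosing. Frozen carcasses were cut into ~40 μm sagittal sections and imaged at 50 μm resolution. Densitometry gave μg equivalents/g, and tissue t1/2 came from noncompartmental analysis.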

Compound: Cc1ccc(Nc2nccc(N(C)c3ccc4c(C)n(C)nc4c3)n2)cc1S(N)(=O)=O [Pazopanib]
- time detected in melanin-containing tissues including the uveal tract [1]: up to 35 days
- plasma levels ([2]; 3 days after a single loading dose 10 mg/kg): undetectable
- choroidal neovascularization lesion size ([2]; single loading dose 10 mg/kg, up to 2 weeks after choroidal neovascularization induction): significantly reduced

Compound: CC(=O)c1nn(CC(=O)N2C[C@H](F)C[C@H]2C(=O)Nc2cccc(Br)n2)c2ccc(-c3cnc(C)nc3)cc12 [Danicopan]
- clinical or histopathological ophthalmic findings ([3]; oral administration, 14 days, 3 months, 9 months, GLP): no clinical or histopathological ophthalmic findings
- electroretinography (ERG) abnormalities ([3]; week 38, compared to pretreatment ERG): no abnormalities were detected
- AUClast ([4]; NZW rabbit, single oral dose 15 mg/kg, choroid/BrM/RPE, mean): 1010 ng·h/g
- AUClast ([4]; NZW rabbit, single oral dose 15 mg/kg, neural retina, mean): 665 ng·h/g
- MRT last ([4]; New Zealand White, rabbit, choroid/BrM/RPE, po, 15 mg/kg): 5.87 h
- Cmax ([4]; New Zealand White, rabbit, choroid/BrM/RPE, po, 15 mg/kg, NZW rabbit, single oral dose 15 mg/kg, mean): 172 ng/g
- MRT last ([4]; New Zealand White, rabbit, neural retina, po, 15 mg/kg): 1.49 h
- Cmax ([4]; New Zealand White, rabbit, neural retina, po, 15 mg/kg, NZW rabbit, single oral dose 15 mg/kg, mean): 200 ng/g
- MRT last ([4]; New Zealand White, rabbit, plasma, po, 15 mg/kg): 4.01 h
- AUC(0-t) ([4]; New Zealand White, rabbit, plasma, po, 15 mg/kg, AUClast, NZW rabbit, single oral dose 15 mg/kg, mean): 1430 ng·h/mL
- Cmax ([4]; New Zealand White, rabbit, plasma, po, 15 mg/kg, NZW rabbit, single oral dose 15 mg/kg, mean): 310 ng/mL
- inhibitory effect on rodent factor D (rodent factor D): lack of an inhibitory effect
- clinical or histopathological ophthalmic findings [5]: no clinical or histopathological ophthalmic findings
- AUClast ([6]; DB rabbit, single oral dose 15 mg/kg, choroid/BrM/RPE, mean): 37,400 h·ng/g
- AUClast ([6]; DB rabbit, single oral dose 15 mg/kg, neural retina, mean): 998 ng·h/g
- MRTlast ([6]; DB rabbit, single oral dose 15 mg/kg, neural retina, mean, 15 mg/kg): 7.83 h
- dose-exposure relationship, plasma and neural retina ([6]; DB rabbits, 7.5, 15 and 50 mg/kg/dose twice daily for 15 days (data not shown)): approximate dose linearity
- time through which exposure was detected in plasma after the last dose ([6]; DB rabbits, 7.5, 15 and 50 mg/kg/dose twice daily for 15 days, plasma): 24 h
- dose-exposure relationship, choroid/BrM/RPE ([6]; DB rabbits, between 15 and 50 mg/kg/dose twice daily for 15 days (data not shown)): less-than-dose proportionality
- Cmax ([6]; Dutch Belted, rabbit, choroid/BrM/RPE, po, 15 mg/kg, DB rabbit, single oral dose 15 mg/kg, mean): 917 ng/g
- MRT last ([6]; Dutch Belted, rabbit, choroid/BrM/RPE, po, 15 mg/kg, MRTlast, DB rabbit, single oral dose 15 mg/kg, mean): 49.7 h
- Cmax ([6]; Dutch Belted, rabbit, neural retina, po, 15 mg/kg, DB rabbit, single oral dose 15 mg/kg, mean): 145 ng/g

Compound: [^14C]-danicopan
- radioactivity in most tissues at 24 hours postdose [7]: nonquantifiable
- time postdose at which radioactivity remained quantifiable in uveal tract ([8]; pigmented rats, uveal tract (28 days)): 672 h
- radioactivity in most tissues at 24 hours postdose ([8]; pigmented rats, whole-body autoradiography): nonquantifiable
- radioactivity in plasma and whole blood ([8]; after 8 hours postdose): undetectable
